Reference: paper PMC4324418 (ACS Chemical Neuroscience, 2014)
pKi: −log10 of the molar value.

How the values were obtained:
[1] = molecular target: T1, cyno M4 (Macaca fascicularis, UniProt G7PQB4); assay: Calcium mobilization, potentiation of ACh EC20; type: cell-based, cynomolgus monkey; settings: maximum response as % of the Emax of ACh
T1 sequence (G7PQB4 1-479): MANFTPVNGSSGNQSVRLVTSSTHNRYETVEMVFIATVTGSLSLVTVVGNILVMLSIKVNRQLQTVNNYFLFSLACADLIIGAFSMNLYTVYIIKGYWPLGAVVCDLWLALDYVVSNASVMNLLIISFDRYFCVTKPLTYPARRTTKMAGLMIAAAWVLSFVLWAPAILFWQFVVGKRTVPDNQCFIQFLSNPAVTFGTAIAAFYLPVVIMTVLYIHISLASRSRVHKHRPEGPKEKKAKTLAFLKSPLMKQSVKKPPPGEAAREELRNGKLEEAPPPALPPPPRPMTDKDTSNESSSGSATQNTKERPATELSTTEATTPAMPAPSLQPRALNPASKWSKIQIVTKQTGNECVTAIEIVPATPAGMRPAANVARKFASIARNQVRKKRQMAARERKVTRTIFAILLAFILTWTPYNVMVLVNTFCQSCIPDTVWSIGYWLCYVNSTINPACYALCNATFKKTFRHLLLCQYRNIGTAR
Outline: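 Receptor-expressing cells were plated at 15000 cells/well in DMEM with 10% dialyzed FBS, 20 mM HEPES and 1 mM pyruvate, and grown overnight at 37 °C/5% CO2. Test compound was added, then ACh at EC20 140 s later and at EC80 120 s later. Responses were normalized to 10 μM ACh maximum; ≥3 independent experiments.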

[2] = test system: rat M2 receptor; assay: Calcium mobilization, selectivity; type: cell-based
Outline: (§1)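 Cells were seeded at 15000/well in DMEM with 10% dialyzed FBS, 20 mM HEPES and 1 mM pyruvate, then cultured overnight at 37 °C/5% CO2. M2 and M4 lines were cotransfected with Gqi5. Cells were loaded with 1 μM Fluo-4AM (HBSS, 20 mM HEPES, 2.5 mM probenecid, pH 7.4) for 50 min at 37 °C. ACh was added 140 s after test compound. Calcium signal was expressed as % of the 10 μM ACh maximum.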

[3] = test system: rat M3 receptor; assay: Calcium mobilization, selectivity; type: cell-based
Outline: as §1

[4] = molecular target: T2, rat M4 receptor (Rattus norvegicus, UniProt P08485); assay: [3H]NMS radioligand binding, modulation of ACh affinity; settings: ACh displacement of [3H]NMS, modulator 300 nM to 10 μM
T2 sequence (P08485 1-478): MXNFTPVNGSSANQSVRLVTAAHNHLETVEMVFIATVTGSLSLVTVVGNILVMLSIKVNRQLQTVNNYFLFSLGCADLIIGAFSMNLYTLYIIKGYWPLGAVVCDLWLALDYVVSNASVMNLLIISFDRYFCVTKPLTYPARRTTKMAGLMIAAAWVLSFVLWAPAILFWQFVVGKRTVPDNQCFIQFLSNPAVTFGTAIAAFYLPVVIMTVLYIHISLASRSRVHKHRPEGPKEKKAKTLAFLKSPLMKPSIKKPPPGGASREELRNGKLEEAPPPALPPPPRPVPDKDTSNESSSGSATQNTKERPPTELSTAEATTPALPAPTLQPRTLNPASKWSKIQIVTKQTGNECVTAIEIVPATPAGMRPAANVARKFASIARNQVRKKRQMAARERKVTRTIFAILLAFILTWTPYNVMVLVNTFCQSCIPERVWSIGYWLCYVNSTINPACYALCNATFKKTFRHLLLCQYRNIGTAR
Outline: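 Membranes came from CHO cells expressing rat M4 cotransfected with Gqi5, homogenized in 50 mM Tris-HCl/0.9% NaCl, pH 7.4. Membranes (10 μg/well) were incubated with 300 pM [3H]NMS, fixed modulator (300 nM–10 μM) or vehicle, and ACh (1 nM–1 mM) for 3 h at room temperature with shaking. Buffer was 100 mM NaCl, 10 mM MgCl2, 20 mM HEPES, […], pH 7.4. Nonspecific binding was set with 10 μM atropine. Bound ligand was filtered and counted; n ≥ 2. Cooperativity was fitted with the […].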

[5] = molecular target: T3, guinea pig adenosine transporter (Cavia porcellus, UniProt H0V4R7); assay: Cerep panel, displacement of [3H]NTBI binding
T3 sequence (H0V4R7 1-461): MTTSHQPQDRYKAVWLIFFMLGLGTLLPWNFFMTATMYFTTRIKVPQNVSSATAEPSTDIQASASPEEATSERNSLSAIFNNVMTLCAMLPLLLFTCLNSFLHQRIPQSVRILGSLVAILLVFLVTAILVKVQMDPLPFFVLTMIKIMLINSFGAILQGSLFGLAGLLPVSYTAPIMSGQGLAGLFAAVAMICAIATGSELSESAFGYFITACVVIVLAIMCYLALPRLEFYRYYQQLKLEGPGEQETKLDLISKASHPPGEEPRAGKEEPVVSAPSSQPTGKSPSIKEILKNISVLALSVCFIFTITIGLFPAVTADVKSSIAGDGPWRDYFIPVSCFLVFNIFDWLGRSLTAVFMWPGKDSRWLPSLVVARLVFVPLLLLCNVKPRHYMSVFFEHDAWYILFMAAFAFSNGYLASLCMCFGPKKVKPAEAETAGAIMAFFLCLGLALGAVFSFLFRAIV

[6] = test system: M4 KO mice; assay: Touchscreen pairwise visual discrimination task, M4 KO mice; type: in vivo, mouse
Outline: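 Mice aged 8–11 weeks were held at ~85% free-feeding weight, with water freely available. They were trained on touchscreen nosepoke discrimination (60 trials or 60 min) to ≥85% accuracy on 3 consecutive days. Next day: vehicle (10% Tween 80 IP) or test compound (3–30 mg/kg IP) 60 min pre-test, then saline or MK-801 (0.1–0.3 mg/kg IP) 30 min later. Mice were retested drug-free 24 h later. Analysis: ANOVA with Bonferroni tests.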

[7] = test system: wild-type mice; assay: Contextual fear conditioning, one-shock paradigm; type: in vivo, mouse; settings: 3–30 mg/kg, measured 24 h later
Outline: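 One-shock contextual conditioning used a 3 min session: 2 min habituation, one 0.4 mA shock, then 59 s before removal. Dosing was vehicle (10% Tween 80 in sterile water) or test compound at 3, 10 or 30 mg/kg IP. Mice were returned to the same chamber 24 h later, and percent time freezing was scored over 3 min.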

[8] = test system: wild-type mice; assay: Rotarod; type: in vivo, mouse; settings: 3–30 mg/kg IP, rotarod 20 rpm
Outline: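 Mice received vehicle (10% Tween 80 in sterile water IP) or test compound (3–30 mg/kg IP). Sixty minutes later they were placed on the rotarod and latency to fall was measured. One-way ANOVA with Dunnett's test.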

[9] = M4 KO, VU0467154 10.0 mg/kg IP + MK-801 0.30 mg/kg IP
[10] = M4 KO, VU0467154 10.0 mg/kg IP + vehicle

Cc1nnc2sc(C(=O)NCc3ccc(S(=O)(=O)C(F)(F)F)cc3)c(N)c2c1C [VU0467154, 5-amino-3,4-dimethyl-N-(4-((trifluoromethyl)sulfonyl)benzyl)thieno[2,3-c]pyridazine-6-carboxamide]
%AChmax [1]: 57% | potentiation of ACh response (calcium response) [2]: lack of a calcium response | potentiation of ACh response (calcium response) [3]: lack of a calcium response | increase in M4 affinity for ACh (α) [4]: 14.5 fold | log α (binding cooperativity with ACh) [4]: 1.16 ± 0.06 | pKi [5]: 7.01 | reversal of MK-801-induced pairwise discrimination deficit ([6]; M4 KO mice): did not reverse the MK-801-induced pairwise discrimination deficit | response accuracy on the test day ([6]; M4 KO, MK-801 in combination with VU0467154 (vehicle 91%)): 64% | correct reward collection latency [6, 9]: 1.57 ± 0.07 s | correct touch latency [6, 9]: 8.45 ± 1.57 s | time to complete 60 trials [6, 9]: 1120 ± 95.5 s | correct reward collection latency [6, 10]: 3.19 ± 0.73 s | correct touch latency [6, 10]: 22.81 ± 8.86 s | time to complete 60 trials [6, 10]: 2080 ± 384.9 ^e s | acquisition of contextual fear conditioning behaviors [7]: dose-dependent enhancement | latency to fall [8]: did not alter the latency to fall
